Laboratory results from ChEMBL document CHEMBL5150021, “Identification of 5-(Aryl/Heteroaryl)amino-4-quinolones as Potent Membrane-Disrupting Agents to Combat Antibiotic-Resistant Gram-Positive Bacteria” (J Med Chem, 2022).
Converted amounts (≈) assume the structure as drawn. The source made the active and inactive calls. No cut-off for these calls is given here.

Tests used:
[1] = tested on: Staphylococcus aureus; test: Antibacterial activity against methicillin resistant Staphylococcus aureus FPR3757 assessed as inhibition of bacterial growth incubated for 24 hrs by CLSI based method; type: functional; details: read-out: MIC100
Procedure, shortened: (§1)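 It was mixed 1:1 with twofold serial compound dilutions and incubated stationary at 37 °C for 24 h. MIC was the lowest concentration giving complete inhibition of observable growth, with an oxacillin control.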

[2] = tested on: Erythrocyte; test: Hemolytic activity in sheep erythrocytes at 32 ug/ml incubated for 1 hr; type: toxicity, cell-based, Ovis aries; details: dose 32 µg/ml
Procedure, shortened: (§2)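 4% sheep erythrocytes mixed 1:1 with twofold serial compound dilutions in PBS, incubated stationary 1 h at 37 °C, then centrifuged at 500g for 5 min. Supernatant A540 is measured and percent hemolysis is calculated relative to DMSO vehicle (0%) and Triton X-100 (100%). Triplicate, mean ± SD.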

[3] = Cytotoxicity against sheep erythrocytes assessed as reduction in cell viability; type: toxicity, cell-based, Ovis aries, Erythrocyte; procedure, shortened: as §2
[4] = Therapeutic index, ratio of CC50 for Cytotoxicity against sheep erythrocytes to MIC for antibacterial activity against methicillin resistant Staphylococcus aureus FPR3757; type: toxicity
Procedure, shortened: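 Ratio of erythrocyte CC50 to MRSA FPR3757 MIC. For hemolysis, 4% washed sheep erythrocytes were mixed 1:1 with twofold compound dilutions in PBS and incubated 1 h at 37 °C. Supernatant A540 was read after centrifugation and normalized between DMSO and Triton X-100 (100% lysis). Triplicates. Highest concentration tested: 32 μg/mL.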

[5] = tested on: Staphylococcus aureus; test: Antibacterial activity against methicillin-resistant Staphylococcus aureus MW2 assessed as inhibition of bacterial growth incubated for 24 hrs by CLSI based method; type: functional
Procedure, shortened: (§3)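 Broth microdilution per CLSI. Equal volume of twofold serial compound dilutions added. Incubated stationary at 37 °C for 24 h. MIC taken as lowest concentration giving complete inhibition of visible growth. Oxacillin control for Gram-positives, ceftriaxone for Gram-negatives.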

[6] = tested on: Staphylococcus aureus; test: Antibacterial activity against methicillin-resistant Staphylococcus aureus COL assessed as inhibition of bacterial growth incubated for 24 hrs by CLSI based method; type: functional; procedure, shortened: as §3
[7] = tested on: Staphylococcus aureus; test: Antibacterial activity against methicillin-resistant Staphylococcus aureus N315 assessed as inhibition of bacterial growth incubated for 24 hrs by CLSI based method; type: functional; procedure, shortened: as §3
[8] = tested on: Staphylococcus aureus; test: Antibacterial activity against methicillin-resistant Staphylococcus aureus NRS71 assessed as inhibition of bacterial growth incubated for 24 hrs by CLSI based method; type: functional; procedure, shortened: as §3
[9] = tested on: Staphylococcus epidermidis; test: Antibacterial activity against Staphylococcus epidermidis NIF104008 assessed as inhibition of bacterial growth incubated for 24 hrs by CLSI based method; type: functional; procedure, shortened: as §3
[10] = tested on: Staphylococcus epidermidis; test: Antibacterial activity against Staphylococcus epidermidis NIF104003 assessed as inhibition of bacterial growth incubated for 24 hrs by CLSI based method; type: functional; procedure, shortened: as §3
[11] = tested on: Enterococcus faecalis; test: Antibacterial activity against Enterococcus faecalis ATCC700802 assessed as inhibition of bacterial growth incubated for 24 hrs by CLSI based method; type: functional; procedure, shortened: as §3
[12] = tested on: Enterococcus faecalis; test: Antibacterial activity against Enterococcus faecalis DHMC #1 assessed as inhibition of bacterial growth incubated for 24 hrs by CLSI based method; type: functional; procedure, shortened: as §3
[13] = tested on: Enterococcus faecium; test: Antibacterial activity against Enterococcus faecium ATCC19579 assessed as inhibition of bacterial growth incubated for 24 hrs by CLSI based method; type: functional; procedure, shortened: as §3
[14] = tested on: Enterococcus faecium; test: Antibacterial activity against Enterococcus faecium DHMC #1 assessed as inhibition of bacterial growth incubated for 24 hrs by CLSI based method; type: functional; procedure, shortened: as §3
[15] = tested on: Escherichia coli; test: Antibacterial activity against Escherichia coli DHMC-1 assessed as inhibition of bacterial growth incubated for 24 hrs by CLSI based method; type: functional; procedure, shortened: as §3
[16] = tested on: Klebsiella pneumoniae; test: Antibacterial activity against Klebsiella pneumoniae 7117 assessed as inhibition of bacterial growth incubated for 24 hrs by CLSI based method; type: functional; procedure, shortened: as §3
[17] = tested on: Enterobacter cloacae; test: Antibacterial activity against Enterobacter cloacae ND-21 assessed as inhibition of bacterial growth incubated for 24 hrs by CLSI based method; type: functional; procedure, shortened: as §3
[18] = tested on: Candida albicans; test: Antifungal activity against Candida albicans SC5314 assessed as inhibition of bacterial growth incubated for 24 hrs by CLSI based method; type: functional
Procedure, shortened: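 Broth microdilution per CLSI. It is mixed 1:1 with twofold serial compound dilutions and incubated stationary at 35 °C for 24 h. MIC is read as the lowest concentration with no observable growth.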

[19] = tested on: Staphylococcus aureus; test: Antibacterial activity against community-associated methicillin-resistant Staphylococcus aureus USA300 FPR3757 assessed as inhibition of bacterial growth incubated for 24 hrs by CLSI based method; type: functional; procedure, shortened: as §1
[20] = tested on: Cell membrane; test: Induction of cell membrane damage in Staphylococcus aureus USA300 assessed as cross-wall-septum formation with reduced splitting at 1 times MIC measured after 10 mins by TEM analysis; type: subcellular
[21] = tested on: Cell membrane; test: Induction of cell membrane damage in Staphylococcus aureus USA300 assessed as mesosome-like membrane inclusions at 1 times MIC measured after 1 hrs by TEM analysis
Procedure, shortened: (§4)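 Fixed in glutaraldehyde/paraformaldehyde in cacodylate pH 7.4, post-fixed with osmium tetroxide, stained with uranyl acetate, resin-embedded, thin-sectioned and imaged by TEM.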

[22] = tested on: Cell membrane; test: Induction of cell membrane damage in Staphylococcus aureus USA300 assessed as membrane wrinkling at 1 times MIC measured after 1 hrs by TEM analysis; procedure, shortened: as §4
[23] = tested on: Cell membrane; test: Induction of cell membrane damage in Staphylococcus aureus USA300 assessed as bulging of the septum at 1 times MIC measured after 1 hrs by TEM analysis; procedure, shortened: as §4
[24] = tested on: Vero; test: Cytotoxicity against African green monkey Vero cells assessed as increase in LDH release at 0.47 to 30 uM incubated for 24 hrs; type: toxicity, cell-based; details: chlorocebus sabaeus, dose 0.47-30 µM
Procedure, shortened: (§5)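 Confluent Vero cells (maintained in RPMI 1640 + 10% FBS, 37 °C, 5% CO2) exposed to compound at 0.47–30 μM (twofold dilutions) in serum-free medium for 24 h at 37 °C. LDH in supernatant is measured colorimetrically at 490 nm and expressed as percent of 2% detergent positive control.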

[25] = tested on: Vero; test: Cytotoxicity against African green monkey Vero cells assessed as increase in LDH release at 30 uM incubated for 24 hrs relative to control; type: toxicity, cell-based; details: chlorocebus sabaeus; procedure, shortened: as §5
[26] = Protein binding in human plasma at […] incubated for 4 hrs under shaking condition by LC-MS/MS based equilibrium dialysis method; type: ADME, cell-free
Procedure, shortened: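 Rapid equilibrium dialysis (8k MWCO). Compound is spiked into human plasma at 10 μg/mL and dialysed against DPBS pH 7.4 with shaking for 4 h at 37 °C. Matrices are matched, proteins precipitated with methanol containing internal standard, and both chambers quantified by LC-MS/MS against a calibration curve. Percent free and bound are calculated from chamber concentrations.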

[27] = tested on: Staphylococcus aureus; test: Antibacterial activity against methicillin resistant Staphylococcus aureus FPR3757 assessed as inhibition of bacterial growth incubated for 24 hrs in presence of 10% FBS by CLSI based method; type: functional
Procedure, shortened: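 CLSI broth microdilution against MRSA FPR3757 (USA300) in Mueller–Hinton broth supplemented with 10% serum (fetal bovine or mouse). Inoculum 10⁶ CFU/mL with twofold serial compound dilutions, stationary incubation at 37 °C for 24 h. MIC read as lowest concentration with complete inhibition of visible growth.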

[28] = tested on: Staphylococcus aureus; test: microbe, parasite or virus in culture; details: USA300 FPR3757, 24 h

With `O=c1cc(C(F)(F)F)[nH]c2cc(C(F)(F)F)cc(Nc3ccc(F)c(F)c3)c12` the MIC [1] was < 0.0625 µg/mL, the Activity [2] was “Non-Toxic” and the CC50 [3] was > 32 µg/mL. For the same compound, the selectivity ratio [4] was > 500.
For `O=c1cc(C(F)(F)F)[nH]c2cc(F)cc(Nc3ccc(C(F)(F)F)cn3)c12`, the MIC [1] was 1 µg/mL (≈ 2.56 µM) and the Activity [2] was “Non-Toxic”.
For `O=c1cc(C(F)(F)F)[nH]c2cc(C(F)(F)F)cc(N[C@H]3CC[C@H](C(F)(F)F)CC3)c12`, the MIC [1] was 0.125 µg/mL (≈ 0.28 µM), the MIC [5] was 0.125 µg/mL (≈ 0.28 µM) and the MIC [6] was < 0.06 µg/mL. For the same compound, the MIC [7] was 0.125 µg/mL (≈ 0.28 µM), the MIC [8] was 0.0625 µg/mL (≈ 0.14 µM) and the MIC [9] was 0.125 µg/mL (≈ 0.28 µM). It also gave an MIC [10] of 0.125 µg/mL (≈ 0.28 µM), an MIC [11] of 2 µg/mL (≈ 4.48 µM) and an MIC [12] of 0.125 µg/mL (≈ 0.28 µM). The MIC [13] was 0.25 µg/mL (≈ 0.56 µM), the MIC [14] was 0.25 µg/mL (≈ 0.56 µM) and the MIC [15] was > 128 µg/mL. For the same compound, the MIC [16] was > 128 µg/mL, the MIC [17] was > 128 µg/mL and the MIC [18] was > 256 µg/mL. The MIC [19] was 0.5 µg/mL (≈ 1.12 µM), the Activity [20] was “Active” and the Activity [21] was “Active”. The Activity [22] was “Active”, the Activity [23] was “Active” and the Activity [2] was “Non-Toxic”. For the same compound, the Activity [24] was “Non-Toxic”, the Activity [25] was 20% and the PPB [26] was 99.9%. It also gave an MIC [27] of 4 µg/mL and an MBC [28] of 4 µg/mL (≈ 8.96 µM).
In the case of `FC(F)(F)c1ccc2c(Oc3ccc(Cl)c(Cl)c3)cc(C(F)(F)F)nc2c1`, the MIC [1] was > 32 µg/mL.
For `FC(F)(F)c1ccc2c(Nc3ccc(C(F)(F)F)nc3)cc(C(F)(F)F)nc2c1`, the MIC [1] was > 32 µg/mL.
With `FC(F)(F)c1ccc2c(Oc3cccc(Cl)c3)cc(C(F)(F)F)nc2c1` the MIC [1] was > 32 µg/mL.
